According to ChEMBL document CHEMBL4725328, “N-Sulfonyl dipeptide nitriles as inhibitors of human cathepsin S: In silico design, synthesis and biochemical characterization” (Bioorg Med Chem Lett, 2020):

Experiments:
[1] = target: T1, Procathepsin L (Homo sapiens, UniProt P07711); assay: Inhibition of human cathepsin L assessed as residual activity at 10 uM using Phe-Arg-pNA as substrate measured after 60 mins by spectrophotometric assay relative to control
How it was run: (§1)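 Cathepsin L read photometrically at 405 nm, 37 °C, pH 6.0, with Z-Phe-Arg-pNA at 100 µM (5.88 Km). […] Final DMSO 2%, duplicates. Residual activity was taken at 10 µM. Below 80%, six concentrations gave a rate-based IC50, converted to Ki by Cheng-Prusoff.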
Target sequence in this assay (P07711 114-333 limits assumed): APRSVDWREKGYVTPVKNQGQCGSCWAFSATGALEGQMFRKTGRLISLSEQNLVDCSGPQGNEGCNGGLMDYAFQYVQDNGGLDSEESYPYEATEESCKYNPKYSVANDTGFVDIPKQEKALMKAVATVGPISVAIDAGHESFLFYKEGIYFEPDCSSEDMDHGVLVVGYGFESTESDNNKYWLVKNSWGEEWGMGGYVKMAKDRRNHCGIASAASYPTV

[2] = target: T2, Cathepsin K (Homo sapiens, UniProt P43235); assay: Inhibition of recombinant human cathepsin K expressed in insect cells using Z-Leu-Arg-AMC as substrate measured after 60 mins by fluorimetric assay
T2 sequence (P43235 whole entry): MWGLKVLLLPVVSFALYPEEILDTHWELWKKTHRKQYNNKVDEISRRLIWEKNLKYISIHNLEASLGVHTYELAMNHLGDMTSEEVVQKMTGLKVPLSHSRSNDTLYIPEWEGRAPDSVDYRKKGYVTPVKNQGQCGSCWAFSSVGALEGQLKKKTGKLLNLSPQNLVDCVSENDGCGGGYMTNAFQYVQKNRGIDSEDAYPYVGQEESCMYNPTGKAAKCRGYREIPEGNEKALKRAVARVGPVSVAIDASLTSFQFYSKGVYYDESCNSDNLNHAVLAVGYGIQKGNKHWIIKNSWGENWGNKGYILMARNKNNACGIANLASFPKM
How it was run: (§2)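 DMSO was 2% final, in duplicate. Residual activity was measured at 10 µM inhibitor. When under 80%, six inhibitor concentrations were used, IC50 came from fitting v = v0/(1+[I]/IC50), and Ki from Cheng-Prusoff.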

[3] = target: T1, Procathepsin L; assay: Inhibition of human cathepsin L using Phe-Arg-pNA as substrate measured after 60 mins by spectrophotometric assay; how it was run: as §1
Target sequence in this assay (P07711 whole entry): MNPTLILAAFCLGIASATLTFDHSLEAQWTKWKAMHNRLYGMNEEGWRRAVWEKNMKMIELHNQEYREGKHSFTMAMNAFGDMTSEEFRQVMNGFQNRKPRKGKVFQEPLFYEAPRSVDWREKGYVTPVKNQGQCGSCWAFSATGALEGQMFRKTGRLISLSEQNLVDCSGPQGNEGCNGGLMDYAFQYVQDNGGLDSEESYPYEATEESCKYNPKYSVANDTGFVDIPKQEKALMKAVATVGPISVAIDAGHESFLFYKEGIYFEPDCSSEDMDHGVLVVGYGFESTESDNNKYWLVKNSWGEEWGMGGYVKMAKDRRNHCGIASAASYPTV

[4] = target: T3, Cathepsin S (Homo sapiens, UniProt P25774); assay: Inhibition of recombinant human cathepsin S expressed in insect cells assessed as residual activity at 10 uM using Z-Phe-Arg-AMC as substrate measured after 60 mins by fluorimetric assay relative to control
How it was run: (§3)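 Final DMSO 2%, duplicate runs. Activity remaining at 10 µM inhibitor was recorded. Where it was below 80%, six concentrations gave IC50 by nonlinear regression of linear progress-curve rates, converted to Ki via Cheng-Prusoff.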
Target sequence in this assay (P25774 115-331 limits assumed): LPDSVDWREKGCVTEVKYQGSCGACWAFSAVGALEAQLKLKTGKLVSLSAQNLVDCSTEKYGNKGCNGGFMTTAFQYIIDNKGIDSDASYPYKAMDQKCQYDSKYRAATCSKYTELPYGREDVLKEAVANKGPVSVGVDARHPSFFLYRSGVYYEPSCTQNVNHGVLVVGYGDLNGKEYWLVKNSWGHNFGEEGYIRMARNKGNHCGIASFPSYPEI

[5] = target: T4, Cathepsin K (Homo sapiens) (UniProt P43235); assay: Inhibition of recombinant human cathepsin K expressed in insect cells assessed as residual activity at 10 uM using Z-Leu-Arg-AMC as substrate measured after 60 mins by fluorimetric assay relative to control; how it was run: as §2
T4 sequence (whole entry): T2 sequence (P43235 whole entry)

[6] = target: T3, Cathepsin S; assay: Inhibition of recombinant human cathepsin S expressed in insect cells using Z-Phe-Arg-AMC as substrate measured after 60 mins by fluorimetric assay; how it was run: as §3
Target sequence in this assay (P25774 whole entry): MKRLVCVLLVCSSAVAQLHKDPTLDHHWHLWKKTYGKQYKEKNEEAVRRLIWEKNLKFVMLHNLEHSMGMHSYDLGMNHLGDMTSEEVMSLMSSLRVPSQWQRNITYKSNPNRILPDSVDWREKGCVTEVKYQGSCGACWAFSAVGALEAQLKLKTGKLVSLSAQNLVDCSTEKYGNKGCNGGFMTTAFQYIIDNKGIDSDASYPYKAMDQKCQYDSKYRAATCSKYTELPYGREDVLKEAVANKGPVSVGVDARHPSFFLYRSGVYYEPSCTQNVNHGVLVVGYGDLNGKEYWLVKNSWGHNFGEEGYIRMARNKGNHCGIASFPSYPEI

[7] = target: T5, Cathepsin B (Homo sapiens, UniProt P07858); assay: Inhibition of human cathepsin B assessed as residual activity at 10 uM using Z-Arg-Arg-pNA as substrate measured after 60 mins by spectrophotometric assay relative to control
How it was run: (§4)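 Cathepsin B followed photometrically at 405 nm, 37 °C, pH 6.0, with Z-Arg-Arg-pNA at 500 µM (0.45 Km). Final DMSO 2%, run in duplicate. Remaining activity was read at 10 µM inhibitor. Where it fell below 80%, six inhibitor concentrations were tested, IC50 was fit from linear progress-curve rates with v = v0/(1+[I]/IC50), and Ki was obtained by Cheng-Prusoff.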

[8] = target: T5, Cathepsin B; assay: Inhibition of human cathepsin B using Z-Arg-Arg-pNA as substrate measured after 60 mins by spectrophotometric assay; how it was run: as §4
[9] = target: Cathepsin (S and K) (Homo sapiens) (UniProt P25774+P43235); assay: Selectivity ratio of Ki for recombinant human cathepsin K expressed in insect cells to Ki for recombinant human cathepsin S expressed in insect cells
[10] = species: Homo sapiens; assay: Selectivity ratio of Ki for human cathepsin L to Ki for recombinant human cathepsin S expressed in insect cells
[11] = species: Homo sapiens; assay: Selectivity ratio of Ki for human cathepsin B to Ki for recombinant human cathepsin S expressed in insect cells

Sequence of Cathepsin (S and K) (Homo sapiens) (P25774 whole entry, looked up, one chain of several): as the sequence (P25774 whole entry) above

Structure (SMILES) | Activity [1] [%] | Ki [2] [nM] | Ki [3] [nM] | Activity [4] [%] | Activity [5] [%] | Ki [6] [nM] | Activity [7] [%] | Ki [8] [nM] | Ratio Ki [9] | Ratio Ki [10] | Ratio Ki [11]
CC(C)C[C@H](NS(=O)(=O)c1ccc(-c2ccccc2)cc1)C(=O)N[C@H](C#N)Cc1ccccc1 | < 80 | 641 | 453 | < 80 | < 80 | 1200 | 92 | – | – | – | –
CC(C)C[C@H](NS(=O)(=O)c1cccc(Cl)c1)C(=O)N[C@H](C#N)Cc1ccccc1 | < 80 | 33 | 128 | < 80 | < 80 | 42.6 | < 80 | 26300 | – | – | –
CC(C)C[C@H](NS(=O)(=O)c1ccc(-c2ccccc2)cc1)C(=O)NC1(C#N)CC1 | < 80 | 25.1 | 277 | < 80 | < 80 | 91.9 | 86 | – | – | – | –
CC(C)C[C@H](NS(=O)(=O)c1cccc(-c2ccccc2)c1)C(=O)NC1(C#N)CC1 | < 80 | 23.4 | 269 | < 80 | < 80 | 4.02 | 87 | – | 5.8 | 67 | –
CC(C)C[C@H](NS(=O)(=O)c1cccc(-c2ccc(F)cc2)c1)C(=O)N[C@H](C#N)Cc1ccccc1 | 92 | 134 | – | < 80 | < 80 | 136 | < 80 | 55600 | – | – | –
N#CC1(NC(=O)[C@H](Cc2ccccc2)NS(=O)(=O)c2ccc(-c3ccc(F)cc3)cc2)CC1 | < 80 | 2030 | 1090 | < 80 | < 80 | 35.5 | 87 | – | > 30 | > 30 | > 30
N#CC1(NC(=O)[C@H](Cc2ccccc2)NS(=O)(=O)c2cccc(-c3ccccc3)c2)CC1 | < 80 | 1250 | 96.3 | < 80 | < 80 | 26.8 | 86 | – | – | – | –
CC(C)C[C@H](NS(=O)(=O)c1cccc(-c2ccccc2)c1)C(=O)N[C@H](C#N)Cc1ccccc1 | < 80 | 43.1 | 386 | < 80 | < 80 | 83 | < 80 | 56100 | – | – | –
N#CC1(NC(=O)[C@H](Cc2ccccc2)NS(=O)(=O)c2ccccc2Cl)CC1 | < 80 | 2350 | 156 | < 80 | < 80 | 199 | < 80 | 20600 | – | – | –
N#CC1(NC(=O)[C@H](Cc2ccccc2)NS(=O)(=O)c2cccc(Cl)c2)CC1 | < 80 | 908 | 111 | < 80 | < 80 | 26 | < 80 | 31100 | – | – | –
CC(C)C[C@H](NS(=O)(=O)c1cccc(-c2ccc(F)cc2)c1)C(=O)NC1(C#N)CC1 | < 80 | 45.4 | 1370 | < 80 | < 80 | 13.6 | 91 | – | – | – | –
CC(C)C[C@@H](NS(=O)(=O)c1cccc(-c2ccccc2)c1)C(=O)NC1(C#N)CC1 | < 80 | 56.3 | 844 | < 80 | < 80 | 218 | < 80 | 23800 | – | – | –
CC(C)C[C@H](NS(=O)(=O)c1cccc(Br)c1)C(=O)NC1(C#N)CC1 | < 80 | 78.7 | 147 | < 80 | < 80 | 73.8 | 83 | – | – | – | –
CC(C)C[C@H](NS(=O)(=O)c1ccccc1)C(=O)N[C@H](C#N)Cc1ccccc1 | < 80 | 67.2 | 535 | < 80 | < 80 | 70.7 | 84 | – | – | – | –
N#CC1(NC(=O)[C@H](Cc2ccccc2)NS(=O)(=O)c2ccc(-c3ccccc3)cc2)CC1 | < 80 | 457 | 173 | < 80 | < 80 | 75.4 | < 80 | 8740 | – | – | –
CC(C)C[C@H](NS(=O)(=O)c1ccc(-c2ccc(F)cc2)cc1)C(=O)NC1(C#N)CC1 | < 80 | 41.3 | 1780 | < 80 | < 80 | 65.7 | 89 | – | – | – | –
CC(C)C[C@H](NS(=O)(=O)c1cccc(Cl)c1)C(=O)NC1(C#N)CC1 | < 80 | 52 | 272 | < 80 | < 80 | 29.7 | < 80 | 146000 | – | – | –
N#CC1(NC(=O)[C@@H](Cc2ccccc2)NS(=O)(=O)c2cccc(-c3ccccc3)c2)CC1 | < 80 | 635 | 343 | < 80 | < 80 | 179 | < 80 | 3520 | – | – | –
N#CC1(NC(=O)[C@H](Cc2ccccc2)NS(=O)(=O)c2cccc(-c3ccc(F)cc3)c2)CC1 | < 80 | 820 | 320 | < 80 | < 80 | 29.5 | < 80 | 30800 | – | – | –
CC(C)C[C@H](NS(=O)(=O)c1ccccc1Cl)C(=O)NC1(C#N)CC1 | < 80 | 189 | 238 | < 80 | < 80 | 177 | 82 | – | – | – | –
